Source: ChEMBL document CHEMBL1909507, “Substituted phenyl 4-(2-oxoimidazolidin-1-yl)benzenesulfonamides as antimitotics. Antiproliferative, antiangiogenic and antitumoral activity, and quantitative structure-activity relationships” (Eur J Med Chem, 2011)
pIC50: −log10 of the molar value. Activity calls are given as the source filed them. No cut-off for these calls is given here.

Legend:
[1] = Antiproliferative activity against mouse P388D1 after 48 hrs by SRB assay; conditions: P388D1, 48 h
CCRF-CEM [2] = assay: Ratio of IC50 for human multidrug-resistant CEM/VLB cells to IC50 for human CEM cells; format: functional
Procedure, shortened: (§1)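 Each ratio is the IC50 in the resistant line divided by the IC50 in its parental line (CHO for CHO-TAX 5-6 and CHO-VV 3-2; CEM for CEM-VLB).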

CHO-VV 3-2 [3] = assay: Ratio of IC50 for colchicine and vinblastine-resistant CHO-VV 3-2 cells to IC50 for CHO cells; format: functional, Cricetulus griseus
Procedure, shortened: as §1

[4] = Antiproliferative activity against mouse B16F0 after 48 hrs by SRB assay
[5] = Antiproliferative activity against human multidrug-resistant CEM/VLB cells after 48 hrs by SRB assay; format: functional
CHO-TAX 5-6 [6] = assay: Ratio of IC50 for paclitaxel-resistant CHO-TAX 5-6 cells to IC50 for CHO cells; format: functional, Cricetulus griseus
Procedure, shortened: as §1

M21 [7] = assay: Antiproliferative activity against human M21 cells after 48 hrs by SRB assay; format: functional, cell-based; conditions: M21, 48 h
Procedure, shortened: (§2)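 Adherent cells were seeded per line (e.g. HT-29 5000, M21 3500, MCF7 7500, CHO and CHO-VV 3-2 and CHO-TAX 5-6 1000 cells/well) and grown 24 h at 37 °C, 5% CO₂. DMSO-solubilized drug was diluted in medium and added at 1000–0.98 nM for 48 h. Cells were fixed with cold 10% TCA and stained with 0.1% sulforhodamine B, with absorbance read at 530–565 nm.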

MCF7 = assay: Antiproliferative activity against human MCF7 cells after 48 hrs by SRB assay; format: functional, cell-based; conditions: MCF7, 48 h
Procedure, shortened: as §2

HT-29 = assay: Antiproliferative activity against human HT-29 cells after 48 hrs by SRB assay; format: functional, cell-based; conditions: HT-29, 48 h
Procedure, shortened: as §2

HT-1080 [8] = assay: Antitumor activity against human HT1080 cells xenografted in chicken chorioallantoic membrane assessed as inhibition of tumor growth at 3 ug, iv measured on day 17 by CAM assay; format: functional
Procedure, shortened: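 Fertilized chicken eggs were incubated 10 days, then 3.5 × 10⁵ HT-1080 cells/egg were applied to the exposed chorioallantoic membrane. On day 11, drug was given iv in DMSO diluted in excipient (ethanol:cremophor:PBS 6.25:6.25:87.5). Read-out was tumor wet weight as % of untreated eggs, plus chick mortality. Data were pooled from two independent experiments of 10–12 eggs each.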

M21 [9] = assay: Cell cycle arrest in human M21 cells assessed as accumulation at G2/M phase at 5 times IC50 after 24 hrs using propidium iodide staining by flow cytometric analysis (reference value: 9%); format: functional
Procedure, shortened: (§3)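 Cells were trypsinized, fixed in ice-cold ethanol, treated with RNase, and stained with propidium iodide (1 mg/mL stock) for 1 h on ice. Cell-cycle distribution was measured by flow cytometry.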

L1210 = assay: Antiproliferative activity against mouse L1210 after 48 hrs by SRB assay; format: functional, cell-based; conditions: L1210, 48 h
HT-1080 [10] = assay: Antiproliferative activity against human HT1080 after 48 hrs by SRB assay; format: functional, cell-based; conditions: HT-1080, 48 h
Procedure, shortened: as §2

M21 [11] = assay: Cell cycle arrest in human M21 cells assessed as accumulation at S phase at 5 times IC50 after 24 hrs using propidium iodide staining by flow cytometric analysis (reference value: 30%); format: functional
Procedure, shortened: as §3

M21 [12] = assay: Cell cycle arrest in human M21 cells assessed as accumulation at G0/G1 phase at 5 times IC50 after 24 hrs using propidium iodide staining by flow cytometric analysis (reference value: 61%); format: functional
Procedure, shortened: as §3

CCRF-CEM [13] = assay: Antiproliferative activity against human CEM after 48 hrs by SRB assay; format: functional, cell-based
CHO-VV 3-2 [14] = assay: Antiproliferative activity against colchicine and vinblastine-resistant CHO-VV 3-2 cells after 48 hrs by SRB assay; format: functional, cell-based; conditions: Cricetulus griseus, CHO-VV 3-2, 48 h
Procedure, shortened: as §2

K562 = assay: Antiproliferative activity against human K562 after 48 hrs by SRB assay; format: functional, cell-based; conditions: K562, 48 h
CHO-TAX 5-6 [15] = assay: Antiproliferative activity against paclitaxel-resistant CHO-TAX 5-6 cells after 48 hrs by SRB assay; format: functional, cell-based; conditions: Cricetulus griseus, CHO-TAX 5-6, 48 h
Procedure, shortened: as §2

SK-OV-3 = assay: Antiproliferative activity against human SKOV3 after 48 hrs by SRB assay; format: functional, cell-based; conditions: SK-OV-3, 48 h
Procedure, shortened: as §2

MDA-MB-231 [16] = assay: Antiproliferative activity against human MDA-MB-231 after 48 hrs by SRB assay; format: functional, cell-based; conditions: MDA-MB-231, 48 h
M21 [17] = assay: Disruption of cytoskeleton microtubule structure of human M21 cells at 5 times IC50 after 16 hrs by indirect immunofluorescence assay; format: functional, cell-based
Procedure, shortened: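 Cells were fixed in 3.7% formaldehyde, permeabilized with saponin, and stained with anti-β-tubulin TUB 2.1, Alexa-488 anti-mouse secondary and DAPI. Fluorescence microscopy was used for imaging.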

[18] = Toxicity against fertilized chicken embryo assessed as mortality at 3 ug, iv by CAM assay; format: organism-based, Gallus gallus; conditions: in vivo, read-out: Activity
Procedure, shortened: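 HT-1080 fibrosarcoma cells (3.5 × 10⁵ cells/egg) grafted onto the chorioallantoic membrane of fertilized chicken eggs (10 days preincubation). On day 11, drug in DMSO diluted into excipient (ethanol:cremophor:PBS 6.25:6.25:87.5) given iv at 3 µg per egg. Chick mortality recorded over 7-day tumor growth period. Untreated eggs as negative controls and for normalization. Cumulative results from two independent experiments, 10–12 eggs each.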

DU-145 = assay: Antiproliferative activity against human DU145 after 48 hrs by SRB assay; format: functional, cell-based; conditions: DU-145, 48 h
CHO = assay: Antiproliferative activity against Chinese hamster CHO after 48 hrs by SRB assay; conditions: Cricetulus griseus
MDA-MB-231 [19] = assay: Displacement of N,N'-ethylenebis(iodoacetamide) from beta-tubulin colchicine-binding site in human MDA-MB-231 cells at 1000 times IC50 preincubated for 2 hrs before N,N'-ethylenebis(iodoacetamide) addition measured after 1.5 hrs by chemiluminescence assay; format: cell-based
Procedure, shortened: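 EBI (100, final) was added for 1.5 h at 37 °C with drug present; control was 0.5% DMSO. Sonicated lysates (20 µg protein) were run on 10% SDS-PAGE and blotted with anti-β-tubulin TUB 2.1. The β-tubulin–EBI adduct was scored by ECL.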

CC[C@]1(O)C[C@@H]2CN(CCc3c([nH]c4ccccc34)[C@@](C(=O)OC)(c3cc4c(cc3OC)N(C)[C@H]3[C@@](O)(C(=O)OC)[C@H](OC(C)=O)[C@]5(CC)C=CCN6CC[C@]43[C@@H]65)C2)C1 [VINBLASTINE]
pIC50 [1]: 8.74
Ratio IC50 (CCRF-CEM [2]): 1579
Ratio IC50 (CHO-VV 3-2 [3]): 3.9
pIC50 [4]: 10.00
pIC50 [5]: 6.22
Ratio IC50 (CHO-TAX 5-6 [6]): 0.41

N#CCc1ccc(NS(=O)(=O)c2ccc(N3CCNC3=O)cc2)cc1
pIC50 (M21 [7]): < 6.00
pIC50 (MCF7): < 6.00
pIC50 (HT-29): < 6.00

CCCCOc1ccc(NS(=O)(=O)c2ccc(N3CCNC3=O)cc2)cc1
pIC50 (M21 [7]): 6.24
pIC50 (MCF7): 6.06
pIC50 (HT-29): 6.20

O=C1NCCN1c1ccc(S(=O)(=O)Nc2ccc(Cl)cc2)cc1
pIC50 (M21 [7]): 7.05
pIC50 (MCF7): 6.77
pIC50 (HT-29): 6.66

COc1cc2c(c(OC)c1OC)-c1ccc(OC)c(=O)cc1[C@@H](NC(C)=O)CC2 [COLCHICINE]
pIC50 [1]: 7.55
pIC50 [4]: 7.89
pIC50 [5]: 6.44

Cc1ccc(NS(=O)(=O)c2ccc(N3CCNC3=O)cc2)c(C)c1
pIC50 (M21 [7]): 6.82
pIC50 (MCF7): 6.64
pIC50 (HT-29): 6.74

COc1ccccc1NS(=O)(=O)c1ccc(N2CCNC2=O)cc1
pIC50 (M21 [7]): 6.52
pIC50 (MCF7): 6.11
pIC50 (HT-29): 6.26

Cc1ccccc1NS(=O)(=O)c1ccc(N2CCNC2=O)cc1
pIC50 (M21 [7]): 6.82
pIC50 (MCF7): 6.55
pIC50 (HT-29): 6.70

Cc1cccc(NS(=O)(=O)c2ccc(N3CCNC3=O)cc2)c1
pIC50 [1]: 6.60
inhibition (HT-1080 [8]): inactive
Ratio IC50 (CCRF-CEM [2]): 1.9
Activity (M21 [9]): 83%
pIC50 (L1210): 6.74
pIC50 (HT-1080 [10]): 6.68
Activity (M21 [11]): 16%
Activity (M21 [12]): 1%
Ratio IC50 (CHO-VV 3-2 [3]): 1.2
pIC50 (CCRF-CEM [13]): 6.70
pIC50 (M21 [7]): 7.16
pIC50 (CHO-VV 3-2 [14]): 6.55
pIC50 (K562): 6.70
pIC50 (CHO-TAX 5-6 [15]): 6.82
pIC50 (SK-OV-3): 6.70
pIC50 (MDA-MB-231 [16]): 5.90
Activity (M21 [17]): Active
pIC50 (MCF7): 6.72
mortality [18]: 8%
pIC50 (DU-145): 6.24
pIC50 (CHO): 6.64
Activity (MDA-MB-231 [19]): Active
pIC50 (HT-29): 6.96
pIC50 [4]: 6.54
pIC50 [5]: 6.43
Ratio IC50 (CHO-TAX 5-6 [6]): 0.65

Cc1ccc(NS(=O)(=O)c2ccc(N3CCNC3=O)cc2)cc1
pIC50 (M21 [7]): 6.59
pIC50 (MCF7): 6.21
pIC50 (HT-29): 6.32

O=C1NCCN1c1ccc(S(=O)(=O)Nc2ccc(OC(F)F)cc2)cc1
pIC50 (M21 [7]): 6.39
pIC50 (MCF7): 6.12
pIC50 (HT-29): 6.19

O=C1NCCN1c1ccc(S(=O)(=O)Nc2ccc3c(c2)OCO3)cc1
pIC50 (M21 [7]): 6.72
pIC50 (MCF7): 6.34
pIC50 (HT-29): 6.55

CCCCc1ccc(NS(=O)(=O)c2ccc(N3CCNC3=O)cc2)cc1
pIC50 (M21 [7]): 6.35
pIC50 (MCF7): 6.11
pIC50 (HT-29): 6.21

Cc1cccc(NS(=O)(=O)c2ccc(N3CCNC3=O)cc2)c1C
pIC50 (M21 [7]): 6.96
pIC50 (MCF7): 6.64
pIC50 (HT-29): 6.72

CCCCCCCc1ccc(NS(=O)(=O)c2ccc(N3CCNC3=O)cc2)cc1
pIC50 (M21 [7]): < 6.00
pIC50 (MCF7): < 6.00
pIC50 (HT-29): < 6.00

CC(C)(C)c1cc(NS(=O)(=O)c2ccc(N3CCNC3=O)cc2)cc(C(C)(C)C)c1
pIC50 (M21 [7]): < 6.00
pIC50 (MCF7): < 6.00
pIC50 (HT-29): < 6.00

O=C1NCCN1c1ccc(S(=O)(=O)Nc2ccc(Br)cc2)cc1
pIC50 (M21 [7]): 6.89
pIC50 (MCF7): 6.62
pIC50 (HT-29): 6.52

O=C1NCCN1c1ccc(S(=O)(=O)Nc2ccc3c(c2)CCC3)cc1
pIC50 (M21 [7]): 6.89
pIC50 (MCF7): 6.62
pIC50 (HT-29): 6.72
